What was measured:
Homo sapiens [1] = assay: Toxicity in human assessed as chills at 150 mg, […] with 700 mg fosamprenavir and 100 mg ritonavir po BID; type: organism-based; details: in vivo
Homo sapiens [2] = assay: Toxicity in human assessed as thrombocytopenia at 150 mg, […] with 700 mg fosamprenavir and 100 mg ritonavir po BID; type: organism-based; details: in vivo
Homo sapiens [3] = assay: Toxicity in human assessed as decrease in neutrophile count at 150 mg, […] with 700 mg fosamprenavir and 100 mg ritonavir po BID; type: organism-based; design: scale not given: the % may be the effect or the level left; details: in vivo
Homo sapiens [4] = assay: Toxicity in human assessed as pain at 150 mg, […] with 700 mg fosamprenavir and 100 mg ritonavir po BID; type: organism-based; details: in vivo
Homo sapiens [5] = assay: Toxicity in human assessed as nervous system disorder at 300 mg, po QD; type: organism-based; details: in vivo
clinical = details: human, in vivo, po
Homo sapiens [6] = assay: Toxicity in human assessed as renal and urinary disorder at 300 mg, po QD; type: organism-based, Urine; details: in vivo
Homo sapiens [7] = assay: Toxicity in human assessed as skin and subcutaneous tissue disorder at 300 mg, po QD; type: organism-based; details: in vivo
[8] = AUC (0 to 48 hrs) in human at 150 mg, […] coadministered with 700 mg fosamprenavir and 100 mg ritonavir po BID; type: ADME, organism-based; design: time < 48 hr, dose 150 mg, route oral; details: plasma
Method in brief: (§1)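 Healthy volunteers received RFB 150 mg every other day with FPV-RTV 700/100 mg BID to steady state. Serial EDTA plasma was sampled on the last treatment day at predose and 0.5–24, 36 and 48 h, then stored at –20°C. AUC0-48 came from noncompartmental analysis (linear up/log-linear down trapezoidal) using actual elapsed sampling times.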

Homo sapiens [9] = assay: Toxicity in human assessed as rash generalized at 300 mg, po QD; type: organism-based; details: in vivo
Homo sapiens [10] = assay: Toxicity in human assessed as blood and lymphatic system disorder at 300 mg, po QD; type: organism-based; details: in vivo
Homo sapiens [11] = assay: Toxicity in human assessed as nervous system disorder at 150 mg, […] with 700 mg fosamprenavir and 100 mg ritonavir po BID; type: organism-based; details: in vivo
Homo sapiens [12] = assay: Toxicity in human assessed as blood and lymphatic system disorder at 150 mg, […] with 700 mg fosamprenavir and 100 mg ritonavir po BID; type: organism-based; details: in vivo
Homo sapiens [13] = assay: Toxicity in human assessed as increase in ALT level at 300 mg, po QD; type: organism-based; details: in vivo
Homo sapiens [14] = assay: Toxicity in human assessed as thrombocytopenia at 300 mg, po QD; type: organism-based; details: in vivo
Homo sapiens [15] = assay: Toxicity in human assessed as increase in neutrophile count at 150 mg, […] with 700 mg fosamprenavir and 100 mg ritonavir po BID; type: organism-based; details: in vivo
Homo sapiens [16] = assay: Toxicity in human assessed as headache at 150 mg, […] with 700 mg fosamprenavir and 100 mg ritonavir po BID; type: organism-based; details: in vivo
Homo sapiens [17] = assay: AUC (0 to 48 hrs) in human assessed as dAc-RFB level at 300 mg, po QD; type: ADME, organism-based, Plasma; design: dose 300 mg, time < 48 hr, route oral; details: in vivo
Method in brief: (§2)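 Volunteers took RFB 300 mg QD alone to steady state. Serial EDTA plasma was sampled on the last treatment day at predose and 0.5–24 h, then stored at –20°C. AUC0-24 came from noncompartmental analysis (linear up/log-linear down trapezoidal) using actual times, and was doubled to estimate AUC0-48.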

Homo sapiens [18] = assay: Toxicity in human assessed as skin and subcutaneous tissue disorder at 150 mg, […] with 700 mg fosamprenavir and 100 mg ritonavir po BID; type: organism-based; details: in vivo
Homo sapiens [19] = assay: Toxicity in human assessed as myalgia at 150 mg, po QOD coadministered with 700 mg fosamprenavir and 100 mg ritonavir po BID; details: in vivo
Homo sapiens [20] = assay: Toxicity in human assessed as headache at 300 mg, po QD; type: organism-based; details: in vivo
Homo sapiens [21] = assay: Toxicity in human assessed as nausea at 150 mg, po QOD coadministered with 700 mg fosamprenavir and 100 mg ritonavir po BID; details: in vivo
Homo sapiens [22] = assay: Toxicity in human assessed as neutropenia at 150 mg, […] with 700 mg fosamprenavir and 100 mg ritonavir po BID; type: organism-based; details: in vivo
Homo sapiens [23] = assay: Toxicity in human assessed as chromaturia at 150 mg, po QOD coadministered with 700 mg fosamprenavir and 100 mg ritonavir po BID; details: in vivo
Homo sapiens [24] = assay: Toxicity in human assessed as fatigue at 150 mg, […] with 700 mg fosamprenavir and 100 mg ritonavir po BID; type: organism-based; details: in vivo
Homo sapiens [25] = assay: Toxicity in human assessed as pain at 300 mg, po QD; type: organism-based; details: in vivo
Homo sapiens [26] = assay: Toxicity in human assessed as psychiatric disorder at 300 mg, po QD; type: organism-based; details: in vivo
Homo sapiens [27] = assay: Toxicity in human assessed as increase in neutrophile count at 300 mg, po QD; type: organism-based; details: in vivo
Homo sapiens [28] = assay: Toxicity in human assessed as pollakiurea at 150 mg, po QOD coadministered with 700 mg fosamprenavir and 100 mg ritonavir po BID; details: in vivo
Homo sapiens [29] = assay: Toxicity in human assessed as insomnia at 150 mg, […] with 700 mg fosamprenavir and 100 mg ritonavir po BID; type: organism-based; details: in vivo
Homo sapiens [30] = assay: Toxicity in human assessed as diarrhea at 300 mg, po QD; type: organism-based; details: in vivo
Homo sapiens [31] = assay: Toxicity in human assessed as musculoskeletal and connective tissue disorder at 150 mg, […] with 700 mg fosamprenavir and 100 mg ritonavir po BID; type: organism-based; details: in vivo
[32] = Cmax in human at 300 mg, po QD; details: in vivo
Homo sapiens [33] = assay: Toxicity in human assessed as renal and urinary disorder at 150 mg, […] with 700 mg fosamprenavir and 100 mg ritonavir po BID; type: organism-based, Urine; details: in vivo
Homo sapiens [34] = assay: Toxicity in human assessed as myalgia at 300 mg, po QD; type: organism-based; details: in vivo
Homo sapiens [35] = assay: Toxicity in human assessed as general disorder at 150 mg, […] with 700 mg fosamprenavir and 100 mg ritonavir po BID; type: organism-based; details: in vivo
Homo sapiens [36] = assay: Toxicity in human assessed as rash generalized at 150 mg, […] with 700 mg fosamprenavir and 100 mg ritonavir po BID; type: organism-based; details: in vivo
Homo sapiens [37] = assay: Toxicity in human assessed as fatigue at 300 mg, po QD; type: organism-based; details: in vivo
Homo sapiens [38] = assay: Toxicity in human assessed as gastrointestinal disorder at 150 mg, po QOD coadministered with 700 mg fosamprenavir and 100 mg ritonavir po BID; details: in vivo
Homo sapiens [39] = assay: Toxicity in human assessed as insomnia at 300 mg, po QD; type: organism-based; details: in vivo
Homo sapiens [40] = assay: Toxicity in human assessed as nausea at 300 mg, po QD; type: organism-based; details: in vivo
Homo sapiens [41] = assay: Toxicity in human assessed as decrease in neutrophile count at 300 mg, po QD; type: organism-based; design: scale not given: the % may be the effect or the level left; details: in vivo
Homo sapiens [42] = assay: Toxicity in human assessed as neutropenia at 300 mg, po QD; type: organism-based; details: in vivo
[43] = AUC (0 to 48 hrs) in human at 300 mg, po QD; type: ADME, organism-based; design: time < 48 hr, dose 300 mg, route oral; details: plasma; method in brief: as §2
Homo sapiens [44] = assay: Toxicity in human assessed as diarrhea disorder at 150 mg, po QOD coadministered with 700 mg fosamprenavir and 100 mg ritonavir po BID; details: in vivo
Homo sapiens [45] = assay: Toxicity in human assessed as psychiatric disorder at 150 mg, […] with 700 mg fosamprenavir and 100 mg ritonavir po BID; type: organism-based; details: in vivo
Homo sapiens [46] = assay: Toxicity in human assessed as general disorder at 300 mg, po QD; type: organism-based; details: in vivo
Homo sapiens [47] = assay: Toxicity in human assessed as pollakiurea at 300 mg, po QD; type: organism-based; details: in vivo
Homo sapiens [48] = assay: Toxicity in human assessed as chills at 300 mg, po QD; type: organism-based; details: in vivo
Homo sapiens [49] = assay: AUC (0 to 48 hrs) in human assessed as dAc-RFB level at 150 mg, […] coadministered with 700 mg fosamprenavir and 100 mg ritonavir po BID; type: ADME, organism-based, Plasma; design: dose 150 mg, time < 48 hr, route oral; details: in vivo; method in brief: as §1
Homo sapiens [50] = assay: Toxicity in human assessed as increase in ALT level at 150 mg, […] with 700 mg fosamprenavir and 100 mg ritonavir po BID; type: organism-based; details: in vivo
Homo sapiens [51] = assay: Toxicity in human assessed as chromaturia at 300 mg, po QD; type: organism-based; details: in vivo
Homo sapiens [52] = assay: Toxicity in human assessed as musculoskeletal and connective tissue disorder at 300 mg, po QD; type: organism-based; details: in vivo
Homo sapiens [53] = assay: Toxicity in human assessed as gastrointestinal disorder at 300 mg, po QD; type: organism-based; details: in vivo

Which Activity (Homo sapiens [1]) does the source give for `CO[C@H]1/C=C/O[C@@]2(C)Oc3c(C)c(O)c4c(c3C2=O)C2=NC3(CCN(CC(C)C)CC3)NC2=C(NC(=O)/C(C)=C\C=C\[C@H](C)[C@H](O)[C@@H](C)[C@@H](O)[C@@H](C)[C@H](OC(C)=O)[C@@H]1C)C4=O` [RIFABUTIN] here?
The Activity was 3%.

And the Activity (Homo sapiens [2])?
The Activity was 3%.

What about the Activity (Homo sapiens [3]) of the same molecule?
The Activity was 3%.

And the Activity (Homo sapiens [4])?
The Activity was 1%.

And the Activity (Homo sapiens [5])?
The Activity was 35%.

What about the Cmax (clinical) of the same molecule?
The Cmax was 268 ng/mL.

And the Activity (Homo sapiens [6])?
The Activity was 59%.

What about the Activity (Homo sapiens [7]) of the same molecule?
The Activity was 0%.

And the AUC at 48 h [8]?
Its AUC at 48 h is 5810 ng·h/mL.

And the Activity (Homo sapiens [9])?
The Activity was 0%.

What about the Activity (Homo sapiens [10]) of the same molecule?
Its Activity is 3%.

What about the Activity (Homo sapiens [11]) of the same molecule?
Its Activity is 55%.

What about the Activity (Homo sapiens [12]) of the same molecule?
The Activity was 3%.

And the Activity (Homo sapiens [13])?
Its Activity is 0%.

And the Activity (Homo sapiens [14])?
Its Activity is 0%.

What about the Activity (Homo sapiens [15]) of the same molecule?
The Activity was 3%.

What about the Activity (Homo sapiens [16]) of the same molecule?
The Activity was 45%.

And the AUC (Homo sapiens [17])?
The AUC was 411 ng·h/mL.

And the Activity (Homo sapiens [18])?
Its Activity is 6%.

What about the Activity (Homo sapiens [19]) of the same molecule?
The Activity was 4%.

What about the Activity (Homo sapiens [20]) of the same molecule?
The Activity was 35%.

And the Activity (Homo sapiens [21])?
Its Activity is 9%.

What about the Activity (Homo sapiens [22]) of the same molecule?
Its Activity is 1%.

What about the Activity (Homo sapiens [23]) of the same molecule?
The Activity was 4%.

And the Activity (Homo sapiens [24])?
Its Activity is 4%.

What about the Activity (Homo sapiens [25]) of the same molecule?
The Activity was 2%.

What about the Activity (Homo sapiens [26]) of the same molecule?
The Activity was 5%.

And the Activity (Homo sapiens [27])?
Its Activity is 0%.

What about the Activity (Homo sapiens [28]) of the same molecule?
The Activity was 12%.

What about the Activity (Homo sapiens [29]) of the same molecule?
Its Activity is 1%.

And the Activity (Homo sapiens [30])?
The Activity was 0%.

What about the Activity (Homo sapiens [31]) of the same molecule?
Its Activity is 5%.

And the Cmax [32]?
Its Cmax is 313 ng/mL.

And the Activity (Homo sapiens [33])?
Its Activity is 50%.

And the Activity (Homo sapiens [34])?
The Activity was 0%.

What about the Activity (Homo sapiens [35]) of the same molecule?
Its Activity is 7%.

What about the Activity (Homo sapiens [36]) of the same molecule?
Its Activity is 2%.

What about the Activity (Homo sapiens [37]) of the same molecule?
Its Activity is 0%.

And the Activity (Homo sapiens [38])?
Its Activity is 7%.

And the Activity (Homo sapiens [39])?
Its Activity is 4%.

What about the Activity (Homo sapiens [40]) of the same molecule?
Its Activity is 6%.

And the Activity (Homo sapiens [41])?
Its Activity is 3%.

What about the Activity (Homo sapiens [42]) of the same molecule?
Its Activity is 2%.

And the AUC at 48 h [43]?
The AUC at 48 h was 6110 ng·h/mL.

And the Activity (Homo sapiens [44])?
The Activity was 4%.

What about the Activity (Homo sapiens [45]) of the same molecule?
Its Activity is 2%.

And the Activity (Homo sapiens [46])?
The Activity was 3%.

What about the Activity (Homo sapiens [47]) of the same molecule?
Its Activity is 6%.

What about the Activity (Homo sapiens [48]) of the same molecule?
Its Activity is 0%.

And the AUC (Homo sapiens [49])?
Its AUC is 4600 ng·h/mL.

And the Activity (Homo sapiens [50])?
The Activity was 5%.

And the Activity (Homo sapiens [51])?
The Activity was 0%.

What about the Activity (Homo sapiens [52]) of the same molecule?
The Activity was 2%.

And the Activity (Homo sapiens [53])?
The Activity was 2%.
